Values joined by “and” are separate entries in the source; they are usually repeats but may differ in a detail not shown here. Equal entries are not always repeated.
System: Fibroblast
Experiment: Multiplex assay against human fibroblast
Assay type: toxicity, cell-based
Summary of the method: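 On a CQ1 microscope at 37°C and 5% CO2, live cells were imaged after compound addition. They had been stained at seeding with Hoechst33342, BioTracker Green Microtubule Cytoskeleton Dye, MitoTracker Red and Annexin V Alexa Fluor 680. CellPathfinder machine-learning gating assigned cells to Hoechst high-intensity objects or normal cells, normal cells to healthy, pyknosed or fragmented nuclei, and pyknosed cells to mitotic or apoptotic. Tubulin, mitochondrial-mass and membrane-permeability phenotypes are per cents of healthy-nucleus cells.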

[1] = 12 h, 1 µM, compound concentration 1 uM
[2] = 12 h, 10 µM, compound concentration 10 uM
[3] = 24 h, 1 µM, compound concentration 1 uM
[4] = 24 h, 10 µM, compound concentration 10 uM
[5] = 48 h, 1 µM, compound concentration 1 uM
[6] = 48 h, 10 µM, compound concentration 10 uM

## CN1CCN(c2nc3cc(C(F)(F)F)ccc3n3cccc23)CC1.O=C(O)/C=C\C(=O)O.O=C(O)/C=C\C(=O)O
[1]
  Population Apoptotic (%): 50% and 26%
  Population Fragmented Nuclei (%): 18% and 24%
  Population Healthy Nuclei (%): 71% and 46%
  Population Hoechst High Intensity Objects (%): 0% and 6%
  Population Membrane Permeable-Phenotype (%): 0% and 6%
  Population Mitochondria Different-Phenotype (%): 5% and 4%
  Population Mitotic Cells (%): 50% and 73%
  Population Normal (%): 99% and 93%
  Population Tubulin-Different-Phenotype (%): 27% and 47%
  Total Cell Count: 146 and 107
[2]
  Population Apoptotic (%): 40% and 60%
  Population Fragmented Nuclei (%): 29% and 35%
  Population Healthy Nuclei (%): 59% and 41%
  Population Hoechst High Intensity Objects (%): 2% and 4%
  Population Membrane Permeable-Phenotype (%): 0% and 4%
  Population Mitochondria Different-Phenotype (%): 25% and 38%
  Population Mitotic Cells (%): 59% and 40%
  Population Normal (%): 97% and 95%
  Population Pyknosed Nuclei (%): 10% and 22%
  Population Tubulin-Different-Phenotype (%): 69% and 85%
  Total Cell Count: 207 and 117
[3]
  Population Apoptotic (%): 66% and 40%
  Population Fragmented Nuclei (%): 16% and 35%
  Population Healthy Nuclei (%): 72% and 42%
  Population Hoechst High Intensity Objects (%): 1% and 6%
  Population Membrane Permeable-Phenotype (%): 0% and 7%
  Population Mitochondria Different-Phenotype (%): 2% and 7%
  Population Mitotic Cells (%): 33% and 59%
  Population Normal (%): 98% and 93%
  Population Pyknosed Nuclei (%): 10% and 22%
  Population Tubulin-Different-Phenotype (%): 23% and 43%
  Total Cell Count: 142 and 104
[4]
  Population Apoptotic (%): 77% and 63%
  Population Fragmented Nuclei (%): 24% and 37%
  Population Healthy Nuclei (%): 64% and 43%
  Population Hoechst High Intensity Objects (%): 6% and 1%
  Population Membrane Permeable-Phenotype (%): 0% and 6%
  Population Mitochondria Different-Phenotype (%): 32%
  Population Mitotic Cells (%): 22% and 36%
  Population Normal (%): 93% and 98%
  Population Pyknosed Nuclei (%): 10% and 19%
  Population Tubulin-Different-Phenotype (%): 75% and 86%
  Total Cell Count: 214 and 117
[5]
  Population Apoptotic (%): 44% and 42%
  Population Fragmented Nuclei (%): 25% and 37%
  Population Healthy Nuclei (%): 63% and 40%
  Population Hoechst High Intensity Objects (%): 2% and 3%
  Population Membrane Permeable-Phenotype (%): 1% and 0%
  Population Mitochondria Different-Phenotype (%): 2%
  Population Mitotic Cells (%): 55% and 57%
  Population Normal (%): 97% and 96%
  Population Pyknosed Nuclei (%): 11% and 21%
  Population Tubulin-Different-Phenotype (%): 22% and 57%
  Total Cell Count: 162 and 102
[6]
  Population Apoptotic (%): 77% and 63%
  Population Fragmented Nuclei (%): 22% and 33%
  Population Healthy Nuclei (%): 68% and 57%
  Population Hoechst High Intensity Objects (%): 7% and 5%
  Population Membrane Permeable-Phenotype (%): 0% and 1%
  Population Mitochondria Different-Phenotype (%): 28% and 23%
  Population Mitotic Cells (%): 22% and 36%
  Population Normal (%): 92% and 94%
  Population Pyknosed Nuclei (%): 9%
  Population Tubulin-Different-Phenotype (%): 77% and 85%
  Total Cell Count: 211 and 118

## COc1ccccc1N1CCN(CCCCNC(=O)c2ccc3ccccc3c2)CC1.Cl
[1]
  Population Apoptotic (%): 52% and 40%
  Population Fragmented Nuclei (%): 19% and 20%
  Population Healthy Nuclei (%): 68% and 63%
  Population Mitotic Cells (%): 47% and 59%
  Population Normal (%): 95% and 96%
  Population Tubulin-Different-Phenotype (%): 35% and 42%
  Total Cell Count: 194 and 148
[2]
  Population Apoptotic (%): 58% and 39%
  Population Fragmented Nuclei (%): 32% and 40%
  Population Healthy Nuclei (%): 52% and 34%
  Population Mitotic Cells (%): 41% and 60%
  Population Normal (%): 96% and 89%
  Population Tubulin-Different-Phenotype (%): 79% and 90%
  Total Cell Count: 194 and 144
[3]
  Population Apoptotic (%): 39% and 60%
  Population Fragmented Nuclei (%): 14% and 26%
  Population Healthy Nuclei (%): 73% and 60%
  Population Mitotic Cells (%): 60% and 40%
  Population Normal (%): 98% and 96%
  Population Tubulin-Different-Phenotype (%): 31% and 40%
  Total Cell Count: 193 and 156
[4]
  Population Apoptotic (%): 66% and 69%
  Population Fragmented Nuclei (%): 32% and 41%
  Population Healthy Nuclei (%): 56% and 41%
  Population Mitotic Cells (%): 33% and 30%
  Population Normal (%): 95% and 91%
  Population Tubulin-Different-Phenotype (%): 85% and 81%
  Total Cell Count: 206 and 154
[5]
  Population Apoptotic (%): 42% and 29%
  Population Fragmented Nuclei (%): 21% and 34%
  Population Healthy Nuclei (%): 70% and 54%
  Population Mitotic Cells (%): 57% and 70%
  Population Normal (%): 96% and 95%
  Population Tubulin-Different-Phenotype (%): 38% and 39%
  Total Cell Count: 199 and 167
[6]
  Population Apoptotic (%): 73% and 75%
  Population Fragmented Nuclei (%): 33% and 38%
  Population Healthy Nuclei (%): 57% and 56%
  Population Mitotic Cells (%): 26% and 25%
  Population Tubulin-Different-Phenotype (%): 89% and 82%
  Total Cell Count: 224 and 168

— ChEMBL document CHEMBL5724801, “EUbOPEN Chemogenomics Library - Multiplex” (2024)
